Series [1] is described as follows: Selectivity ratio of EC50 for human alpha1B adrenergic receptor expressed in CHOK1 cells co-expressing aequorin assessed as inhibition of agonist induced calcium mobilization to EC50 for alpha1A adrenergic receptor (unknown origin) assessed as inhibition of agonist induced effect. It counts as cell-based. To be noted: cho-k1. For orientation: A change in cytosolic calcium serves as a functional read-out for many receptors and channels.

Series [2] concerns the target 5-hydroxytryptamine receptor 7 (Homo sapiens) (UniProt P34969). Briefly: Displacement of [3H]-LSD from human 5-HT7 receptor expressed in CHO-K1 cell membranes at 1 uM after 2 hr by micro beta2 scintillation counting analysis. The essentials: (§1)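 Membranes of CHO-K1 cells stably expressing human 5-HT1A or 5-HT7 receptor. Buffer 50 mM Tris–HCl, 0.1 mM EDTA, 10 mM MgCl2. Each compound screened at final 10 µM and 1 µM. Incubation at 37 °C, 1 h for 5-HT1A and 2 h for 5-HT7. Non-specific binding defined with 10 µM 5-HT (5-HT1A) or 10 µM methiothepine (5-HT7). Output is percent inhibition of specific binding.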
For orientation: In a radioligand displacement assay an active substance lowers the binding of a labelled ligand.

Series [3] has as its target T1, 5-hydroxytryptamine receptor 1A (Homo sapiens) (UniProt P08908).
T1 sequence (whole entry): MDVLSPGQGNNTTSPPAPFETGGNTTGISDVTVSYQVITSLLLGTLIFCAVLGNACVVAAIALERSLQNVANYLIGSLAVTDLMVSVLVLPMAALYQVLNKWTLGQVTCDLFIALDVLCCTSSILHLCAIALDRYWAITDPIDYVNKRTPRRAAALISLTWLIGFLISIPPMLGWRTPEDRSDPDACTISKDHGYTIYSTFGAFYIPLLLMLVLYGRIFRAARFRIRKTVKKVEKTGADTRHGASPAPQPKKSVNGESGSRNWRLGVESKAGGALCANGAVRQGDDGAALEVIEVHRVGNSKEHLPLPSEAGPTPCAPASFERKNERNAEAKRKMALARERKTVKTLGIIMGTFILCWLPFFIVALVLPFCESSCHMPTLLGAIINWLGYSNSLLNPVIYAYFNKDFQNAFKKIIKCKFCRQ
The series can be described thus: Displacement of [3H]-8-OH-DPAT from human 5-HT1A receptor expressed in CHO-K1 cell membranes at 1 uM after 1 hr by micro beta2 scintillation counting analysis. The essentials:
as §1

For series [4], the target named is T2, Alpha-1A adrenergic receptor (Homo sapiens, UniProt P35348).
T2 sequence (P35348 whole entry): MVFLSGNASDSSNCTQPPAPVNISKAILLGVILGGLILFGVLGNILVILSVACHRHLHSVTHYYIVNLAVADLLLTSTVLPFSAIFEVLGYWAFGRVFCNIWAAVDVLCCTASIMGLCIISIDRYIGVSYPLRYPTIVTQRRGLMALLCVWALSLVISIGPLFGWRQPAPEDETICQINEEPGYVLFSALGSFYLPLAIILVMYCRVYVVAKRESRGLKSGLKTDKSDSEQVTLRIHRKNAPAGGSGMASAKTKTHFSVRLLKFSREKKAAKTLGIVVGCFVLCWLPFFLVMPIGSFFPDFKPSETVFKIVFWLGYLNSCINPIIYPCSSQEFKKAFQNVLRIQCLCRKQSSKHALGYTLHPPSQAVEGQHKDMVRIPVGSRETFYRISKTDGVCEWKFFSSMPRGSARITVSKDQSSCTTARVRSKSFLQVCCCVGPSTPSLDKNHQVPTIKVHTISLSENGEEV
The series can be described thus: Intrinsic activity at alpha1A adrenergic receptor (unknown origin) assessed as inhibition of agonist induced effect preincubated for 30 mins followed by agonist addition measured after 5 hrs in presence of CCF4-AM by cell based beta lactamase reporter gene assay. In short, it runs like this:
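Antagonist mode: 8 compound concentrations (10^-4–10^-11 M), then after 30 min standard agonist at EC80. Incubated 5 h at 37 °C/5% CO2, then loaded with CCF4-AM FRET substrate for 2 h at room temperature. Fluorescence read-out. Mean EC50 from three experiments.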
A general note: Reporter assays use an easily measured gene product as a stand-in for the process of interest.

Series [5] has as its target T3, Alpha-1B adrenergic receptor (Homo sapiens, UniProt P35368).
T3 sequence (P35368 whole entry): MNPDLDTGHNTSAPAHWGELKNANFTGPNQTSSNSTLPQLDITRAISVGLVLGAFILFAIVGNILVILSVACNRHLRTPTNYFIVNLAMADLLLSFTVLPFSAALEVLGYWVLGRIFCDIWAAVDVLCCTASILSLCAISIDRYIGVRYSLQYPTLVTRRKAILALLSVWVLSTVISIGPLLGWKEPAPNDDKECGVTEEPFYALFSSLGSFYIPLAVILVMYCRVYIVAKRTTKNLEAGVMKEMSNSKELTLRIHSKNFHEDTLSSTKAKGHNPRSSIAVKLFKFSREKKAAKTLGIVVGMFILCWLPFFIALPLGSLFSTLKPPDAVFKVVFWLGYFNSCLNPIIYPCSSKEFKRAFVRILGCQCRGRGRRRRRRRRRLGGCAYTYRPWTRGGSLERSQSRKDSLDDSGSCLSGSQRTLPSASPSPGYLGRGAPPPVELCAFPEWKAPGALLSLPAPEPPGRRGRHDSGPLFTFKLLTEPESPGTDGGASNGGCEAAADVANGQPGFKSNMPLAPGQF
The series can be described thus: Intrinsic activity at human alpha1B adrenergic receptor expressed in CHOK1 cells co-expressing aequorin assessed as inhibition of agonist induced calcium mobilization preincubated for 15 mins followed by agonist addition measured for 20 secs in presence of coelenterazine H by luminescence assay. It counts as cell-based, CHO-K1. In short, it runs like this: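 Frozen ready-to-use cells stably expressing α1B receptor and aequorin, resuspended in assay buffer with 5 µM coelenterazine h and rotated overnight at rt in the dark. Diluted to 5000 cells/20 µL. Agonist mode: cells injected onto ligands, light recorded 20 s. Antagonist mode: 15 min with compound at room temperature, then agonist at 3× EC80 final, light recorded 20 s. Mean EC50 from three experiments.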

The target of series [6] is 5-hydroxytryptamine receptor 7 (Homo sapiens) (UniProt P34969). Briefly: Displacement of [3H]-LSD from human 5-HT7 receptor expressed in CHO-K1 cell membranes at 10 uM after 2 hr by micro beta2 scintillation counting analysis. The conditions noted are these: 0.1 uM, in the assay text read “at 0.1 uM” for “at 10 uM”. In short, it runs like this:
as §1

The subject of series [7] is Rattus norvegicus. Briefly: Hypotensive activity in normotensive anesthetized Wistar rat assessed as decrease in systolic blood pressure at 5 mg/kg, iv administered as single dose measured 60 mins post dose relative to control. The conditions noted are these: 1 h. It counts as functional. The essentials:
(§2)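 Male Wistar rats (200–250 g), groups of six, anaesthetized with thiopental 70 mg/kg ip. Left carotid artery cannulated with heparinized saline-filled tubing for pressure recording. Compounds dissolved in water and given once iv. Blood pressure taken at 0 min (control) and over 60 min afterward. Data as mean ± SEM, analysed by one-way ANOVA with Dunnett's test against 0 min.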

Series [8] concerns Rattus norvegicus. Briefly: Hypotensive activity in normotensive anesthetized Wistar rat assessed as decrease in systolic blood pressure at 2 mg/kg, iv administered as single dose measured 60 mins post dose relative to control. The conditions noted are these: 1 h. It counts as functional. The essentials:
as §2

Series [9] has as its system Rattus norvegicus. The series can be described thus: Hypotensive activity in normotensive anesthetized Wistar rat assessed as decrease in diastolic blood pressure at 2 mg/kg, iv administered as single dose measured 60 mins post dose relative to control. Format: functional. To be noted: 1 h. In short, it runs like this: as §2
In series [10] the test system is Rattus norvegicus. The series can be described thus: Hypotensive activity in normotensive anesthetized Wistar rat assessed as decrease in diastolic blood pressure at 5 mg/kg, iv administered as single dose measured 60 mins post dose relative to control. Format: functional. To be noted: 1 h. In short, it runs like this:
as §2

pEC50: −log10 of the molar value.

This is an account of results in ChEMBL document CHEMBL3861996, “Arylsulfonamide derivatives of (aryloxy)ethyl pyrrolidines and piperidines as α1-adrenergic receptor antagonist with uro-selective activity” (Bioorg Med Chem, 2016).

5-hydroxytryptamine receptor 7 (Homo sapiens), sequence (P34969 whole entry): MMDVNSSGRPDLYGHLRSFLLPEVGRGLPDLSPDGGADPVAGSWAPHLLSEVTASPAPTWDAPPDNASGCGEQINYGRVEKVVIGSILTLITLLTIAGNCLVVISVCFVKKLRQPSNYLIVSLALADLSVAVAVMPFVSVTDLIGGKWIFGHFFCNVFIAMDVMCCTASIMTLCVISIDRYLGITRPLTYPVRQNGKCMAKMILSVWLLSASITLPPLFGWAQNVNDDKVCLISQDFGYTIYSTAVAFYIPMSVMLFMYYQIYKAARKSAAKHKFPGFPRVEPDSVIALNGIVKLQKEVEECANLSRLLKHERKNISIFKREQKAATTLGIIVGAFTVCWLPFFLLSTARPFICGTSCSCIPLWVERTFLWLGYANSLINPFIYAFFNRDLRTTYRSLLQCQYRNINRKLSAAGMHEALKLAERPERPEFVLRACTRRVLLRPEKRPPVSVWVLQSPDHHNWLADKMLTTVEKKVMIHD

As to `COc1ccccc1OCCN1CCC(CNS(=O)(=O)c2cncc3ccccc23)CC1`, in series [1], the “Ratio EC50” value worked out at 3.68. Further, the inhibition (in general, the percentage by which the read-out fell short of the control) in series [2] worked out at 89%; in series [3], 78%; in series [6], 54%. Further, the negative logarithm of the EC50 (pEC50) (in general, −log10 of the EC50, conventionally taken in molar units) was 6.85 in [4] and 6.29 in series [5].

As for `CC(C)Oc1ccccc1OCCN1CCC(CNS(=O)(=O)c2cccc(Cl)c2F)CC1`, in [1], the “Ratio EC50” value was found to be 3.8. Moreover, the inhibition came out at 90% in series [2], 59% in series [3] and 45% in series [6]. The pEC50 in [4] is 7.95; in [5], 7.38. Besides, the inhibition in vivo (usually the share of the control response that was lost under treatment) at 5 mg/kg in series [7] was 2 to 5%. Moreover, in series [8], the inhibition in vivo at 2 mg/kg is 7%.

`COc1ccccc1OCCN1CCC(NS(=O)(=O)c2cncc3ccccc23)CC1`: the “Ratio EC50” value in [1] is reported as 6.1. Also, the inhibition in [2] worked out at 87%; in series [3] it was 69%; in series [6] it was 41%. Also, the pEC50 in series [4] is 7.00; in series [5], 6.22. Also, the inhibition in vivo at 5 mg/kg lay in the range of 6 to 11% in series [7] and 2 to 8% in [10]. The inhibition in vivo at 2 mg/kg in series [9] was 4 to 8%; in [8] it was 4 to 10%.

As to `COc1ccc(S(=O)(=O)NCC2CCN(CCOc3ccccc3OC)CC2)cc1OC`, the “Ratio EC50” value in series [1] was found to be 3.73. In addition, the inhibition was 52% in series [2], 72% in series [3] and 16% in [6]. The pEC50 in series [4] was 6.79; in series [5], 6.22.

For `CC(C)Oc1ccccc1OCCN1CCC(CNS(=O)(=O)c2cccc3cccnc23)CC1`, in series [1], the “Ratio EC50” value is reported as 3.07. Also, the inhibition in series [2] is 91%; in [3], 61%; in series [6], 51%. Besides, the pEC50 was 7.47 in [4] and 6.98 in series [5].

Consider `COc1ccccc1OCCN1CCC(CNS(=O)(=O)c2cccc(Cl)c2)CC1`, for which, in [1], the “Ratio EC50” value is listed as 0.13. The values for the pEC50 in series [4] and in series [5] were 6.92 and 7.81, respectively.

For the compound `COc1ccccc1OCCN1CCC(CNS(=O)(=O)c2cc(Cl)ccc2F)CC1`, the “Ratio EC50” value in series [1] came out at 0.08. Further, the pEC50 in series [4] is 6.83; in series [5], 7.90.

`COc1ccc(S(=O)(=O)NC2CCN(CCOc3ccccc3OC)CC2)cc1OC`: the “Ratio EC50” value in series [1] came out at 2.4. In addition, the negative-log EC50 (pEC50) was 6.72 in series [4] and 6.34 in series [5].

In the case of `COc1ccccc1OCCN1CCC(CNS(=O)(=O)c2cccc(Cl)c2F)CC1`, the “Ratio EC50” value in series [1] is given as 0.17. Also, the pEC50 in series [4] is 7.07; in [5] it was 7.85.
